This is an account of results in PMC4377729 (Theranostics, 2015).

Structures are written as SMILES.

The format of series [1] is in vivo. Conditions: 10 nmol (0.4 mg/kg) intravenously, mice, 4 h post-injection. In outline: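 Nude mice (about 25 g) were anesthetized with ip ketamine/xylazine, given 10 nmol (0.4 mg/kg) conjugate iv in saline, and imaged 4 h later. Excitation was 745-779 nm light at 14 mW cm-2, with 800-848 nm emission and fixed exposure. SBR is tissue signal over neighbouring muscle or skin. For biodistribution, mice were killed at 30-240 min and organs resected and imaged; n ≥ 3 per time point.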

The conditions of series [2]: in DMSO; cited from earlier work.
For series [3] the following is noted: previously reported; cited from earlier work.

`CC1(C)C(/C=C/C2=C(Oc3ccc(S(=O)(=O)O)cc3)C(=C/C=C3/N(CCCCS(=O)(=O)O)c4ccc(S(=O)(=O)[O-])cc4C3(C)C)/CCC2)=[N+](CCCCCC(=O)O)c2ccc(S(=O)(=O)O)cc21` [CW800]: the “location of NIR fluorescence signal / tissue uptake (in words)” value in series [1] was “elevated nonspecific background signals in the liver and skin”. Turning to `CC1(C)C(/C=C/C=C/C=C/C=C2\N(CCCCS(=O)(=O)[O-])c3ccc4ccccc4c3C2(C)C)=[N+](CCCCS(=O)(=O)[O-])c2ccc3ccccc3c21.[Na+]` [ICG], the “QY of calibration standard” value in series [2] was 13%.

Turning to `CC1(C)C(/C=C/C2=C(Oc3ccc(CCC(=O)NCCC(O)(P(=O)([O-])O)P(=O)(O)O)cc3)C(=C\C=C3/N(CCCCS(=O)(=O)O)c4ccc(S(=O)(=O)O)cc4C3(C)C)/CCC2)=[N+](CCCCS(=O)(=O)O)c2ccc(S(=O)(=O)O)cc21` (stereo not drawn) [Pam78], the “binding to hydroxyapatite (HA) in vitro and in vivo (in words)” value in series [3] is “rapid and specific binding to hydroxyapatite (HA) in vitro and in vivo”.
